Measured values taken from the RNAGym collection of RNA variant scans (doi:10.1126/science.aae0568).
This sample holds only a part of the variants without activity.

B1: tRNA (parent)
chain: GUUCCGUUGGCGUAAUGGUAACGCGUCUCCCUCCUAAGGAGAAGACUGCGGGUUCGAGUCCCGUACGGAACG

Variants of: B1
Assay: yeast fitness relative to wild type (ratio to wild type); higher = fitter; tRNA-Arg(CCU), competitive growth, 37 C, YPD
Summary of the method: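 Genotype frequency changes were the basis for Darwinian fitness relative to wild type. The frequencies came from 100-nucleotide paired-end sequencing of gene amplicons from the start population and each end population of pooled yeast strains with tRNA-Arg(CCU) gene variants at the native locus. Competition ran in YPD at 37°C for 24 hours in six replicates, genotypes needed ≥ 100 starting reads, and estimates < 0.5 were set to 0.5.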
For C29G A36G G38A A45G, the yeast fitness was at most 0.5. In the case of C29G C49G G51U A57G, the yeast fitness is reported as at most 0.5. C29A C46A C55A A57G gave a yeast fitness of at most 0.5. Variant C29G C30U A65G has a yeast fitness of at most 0.5. For C29A A42U U64C A69C, the yeast fitness was at most 0.5. For U28C A42G C55U A70U, the yeast fitness was at most 0.5. Work on C29G G41A U47G yielded a yeast fitness of at most 0.5. Work on U28C G39C G44C G58A yielded a yeast fitness of at most 0.5. C29A C66A G68C showed a yeast fitness of at most 0.5. With C29G G51A A69U the yeast fitness was at most 0.5. Variant C29A G44A A70G has a yeast fitness of 0.804. For C29G A43U C46U G67C, the yeast fitness was at most 0.5. With C29A C46U the yeast fitness was 0.724. With U28G C34A U35C the yeast fitness was at most 0.5. For C29G U32A U64A, the yeast fitness was at most 0.5. Work on U28G C33G C49U G68C A69U yielded a yeast fitness of at most 0.5. In the case of C29A A37C A45C U47A, the yeast fitness is reported as 0.573. With U28G A36G G51A the yeast fitness was at most 0.5. In the case of C29A A45C G48C C49G, the yeast fitness is reported as at most 0.5. Variant C29G A37C A42U A57G G67A has a yeast fitness of at most 0.5. C29G U35A A36C gave a yeast fitness of at most 0.5. With U28C A43C G44C C61G A65U the yeast fitness was at most 0.5. With C29G A40G the yeast fitness was 0.648. In the case of C29G G52C A57U A65G, the yeast fitness is reported as at most 0.5. Work on C29A U35A G56A yielded a yeast fitness of 0.741. Work on U28G U32A G38C A65C G67C yielded a yeast fitness of at most 0.5. In the case of C29A A69U, the yeast fitness is reported as 0.756. For C29A A69C, the yeast fitness was 0.679. Work on U28C G41C C49A C61U A70U yielded a yeast fitness of at most 0.5. C29G C49G C55A gave a yeast fitness of at most 0.5. C29G A65U A70G gave a yeast fitness of 0.506. With C29G C49G A57G the yeast fitness was 0.6. U28G G41C C55G A70U showed a yeast fitness of at most 0.5. In the case of U28G C31A C61U, the yeast fitness is reported as at most 0.5. Variant C29A U32C A42U A69U has a yeast fitness of at most 0.5. For U28C A57G, the yeast fitness was 0.896. In the case of U28C A70C, the yeast fitness is reported as 0.878. For C29A C30A G67U, the yeast fitness was 0.667. With C29G C46U the yeast fitness was 0.611. U28G C60G gave a yeast fitness of 0.603. In the case of U28G C33G C49U, the yeast fitness is reported as at most 0.5. With C29A G39A C49A C66G the yeast fitness was at most 0.5. U28C A42C gave a yeast fitness of 0.858. For C29A U32A A65C, the yeast fitness was at most 0.5. For C29G C61U C66A, the yeast fitness was at most 0.5. C29G U35A A36C G68A gave a yeast fitness of at most 0.5. C29G C49G G68C gave a yeast fitness of at most 0.5. Work on C29A G58A C61G A70U yielded a yeast fitness of 0.642. With C29G A69G the yeast fitness was at most 0.5. Variant U28C C29G C30G A36G has a yeast fitness of at most 0.5. In the case of U28C C60G, the yeast fitness is reported as 0.572. In the case of U28C C60A, the yeast fitness is reported as 0.632. With U28C C61U A69U the yeast fitness was 0.727. U28C U64C gave a yeast fitness of 0.877. In the case of C29G C31A G44C A65C, the yeast fitness is reported as at most 0.5. In the case of U28C C55U G67C, the yeast fitness is reported as 0.557. C29G U32C A36G gave a yeast fitness of 0.597. C29G C49A A70G showed a yeast fitness of at most 0.5. Work on C29G C49A A70C yielded a yeast fitness of 0.538. Variant C29A C33U U47A A57U has a yeast fitness of at most 0.5. In the case of U28C C34G A40G A43G C46G G52A C55U, the yeast fitness is reported as 0.613. For C29G A37G A70G, the yeast fitness was 0.562. C29G A36U A42G C55A showed a yeast fitness of at most 0.5. C29G C30U G58A showed a yeast fitness of 0.608. In the case of C29A A37U G38C A40C A43C C46U, the yeast fitness is reported as 0.599. Variant U28G A43G has a yeast fitness of 0.643. Variant U28C C49U has a yeast fitness of 0.905. Variant C29G A40U C66U has a yeast fitness of at most 0.5. For U28C A65G, the yeast fitness was 0.998. Work on C29G A42C G51A A70U yielded a yeast fitness of at most 0.5. C29G G41C A65U showed a yeast fitness of at most 0.5. In the case of C29G C49A U64A, the yeast fitness is reported as at most 0.5. Work on C29A A37C A40U G63A yielded a yeast fitness of 0.519. For U28G U35C, the yeast fitness was 0.758. C29A showed a yeast fitness of 0.631. C29G showed a yeast fitness of 0.686. C29G U35A A42U showed a yeast fitness of at most 0.5. For C29G C33U G68A, the yeast fitness was at most 0.5. Variant C29G U32G G38A C46U A70U has a yeast fitness of at most 0.5. Work on U28C A45C yielded a yeast fitness of 0.993. In the case of U28C A45U, the yeast fitness is reported as 0.985. U28G A42C A57C showed a yeast fitness of 0.627. For C29A C34G, the yeast fitness was at most 0.5. C29G C46U A57G showed a yeast fitness of 0.642. Variant U28C G50U has a yeast fitness of 0.602. Variant C29G G41A C61U has a yeast fitness of 0.531. C29A G50A gave a yeast fitness of 0.678. In the case of U28G A40U A43U, the yeast fitness is reported as 0.878. Work on C29G G48A G67C yielded a yeast fitness of at most 0.5. With C29A A36U G50C C55G C61G the yeast fitness was at most 0.5. C29G C60U G67A A69U showed a yeast fitness of 0.588. Work on C29A C55U G63C yielded a yeast fitness of at most 0.5. C29G G52C A57U gave a yeast fitness of at most 0.5. Work on C29G A37C G63A yielded a yeast fitness of at most 0.5. Work on C29G A43G U64C yielded a yeast fitness of at most 0.5. C29A C49U showed a yeast fitness of 0.627. C29G C31A C55U A70U gave a yeast fitness of at most 0.5. Variant C29A A36U A40U C55U G56A U59C has a yeast fitness of at most 0.5. With C29G A40C A57C the yeast fitness was 0.551. Work on C29G C49A yielded a yeast fitness of 0.664. Variant C29A C30U G48A G50A has a yeast fitness of at most 0.5. Work on U28G C31U A40C A70U yielded a yeast fitness of at most 0.5. Work on C29G A36U C49U C60U yielded a yeast fitness of at most 0.5. With U28C C31U the yeast fitness was 0.981. C29G C33G gave a yeast fitness of 0.59. With C29G C33A the yeast fitness was 0.641. For U28G A70G, the yeast fitness was 0.826. In the case of U28G C29A G41C A43U, the yeast fitness is reported as at most 0.5. In the case of C29G C46U G56A, the yeast fitness is reported as at most 0.5. Variant U28G U54G A65C G67A has a yeast fitness of at most 0.5. Work on U28C G51C A65C yielded a yeast fitness of at most 0.5. In the case of C29G A57C C66G, the yeast fitness is reported as at most 0.5. In the case of C29G G44A G58C, the yeast fitness is reported as at most 0.5. For U28G G38A C60G A65C A69C, the yeast fitness was 0.618. For C29G A37C G63A A65G, the yeast fitness was at most 0.5. Work on C29A A36C G51A U53C U64C A65U yielded a yeast fitness of at most 0.5. Variant C29G G41A A57G has a yeast fitness of at most 0.5. In the case of U28C C49U G63U, the yeast fitness is reported as 0.531. With C29A G41A A43C A69C the yeast fitness was at most 0.5. Work on U28C C61G yielded a yeast fitness of 0.583. Work on U28C G38C G52A yielded a yeast fitness of at most 0.5. In the case of C29G C34U U59C, the yeast fitness is reported as 0.631. With U28C C62A the yeast fitness was 0.746. In the case of U28G C29A G41C A43U C66G, the yeast fitness is reported as 0.595. With C29A A36U the yeast fitness was at most 0.5. Variant U28C C33G A40G G51C C61U A65U has a yeast fitness of at most 0.5. Work on C29G G39C A65C yielded a yeast fitness of 0.546. Work on C29G G68C yielded a yeast fitness of 0.595. Variant C29G C31A U47A U59A C60U C62G C66U has a yeast fitness of at most 0.5. Work on C29G G48C C60G yielded a yeast fitness of 0.515. Variant C29G U35A A36C C62A has a yeast fitness of at most 0.5. For C29G C49U G63A, the yeast fitness was 0.513. For C29G C46A G68A, the yeast fitness was at most 0.5. In the case of C29G C31A U35C G67A, the yeast fitness is reported as at most 0.5. In the case of U28G A57C, the yeast fitness is reported as 0.587. U28G C29G G41A showed a yeast fitness of at most 0.5. With U28C C33U A45U the yeast fitness was 0.578. C29G C60U gave a yeast fitness of 0.576. In the case of U28G A36G A45G A69U, the yeast fitness is reported as 0.825. U28G C33A A45C showed a yeast fitness of at most 0.5. With C29A C30U G48A G50A C60A the yeast fitness was at most 0.5. For C29G G44C C49A U64C, the yeast fitness was at most 0.5. C29G C60A G67A showed a yeast fitness of at most 0.5. U28C U59G showed a yeast fitness of 0.852. Work on U28G C46G C49U C61A yielded a yeast fitness of at most 0.5. In the case of C29G U35A U64C, the yeast fitness is reported as at most 0.5. Work on C29G U32A C62A yielded a yeast fitness of 0.608. Work on C29A A45C C46U G51A G56A yielded a yeast fitness of at most 0.5. In the case of U28G A57U U59C, the yeast fitness is reported as at most 0.5. In the case of U28G C29A G52C A57U, the yeast fitness is reported as at most 0.5. In the case of C29G A37C C60A A70G, the yeast fitness is reported as at most 0.5. U28C A42C A43C C55G A57G showed a yeast fitness of at most 0.5. C29A A57G U64A gave a yeast fitness of at most 0.5. C29G A40C A42C A65C showed a yeast fitness of 0.565. In the case of U28C C33G G38A U54C U64G, the yeast fitness is reported as at most 0.5. C29G C46G G48C showed a yeast fitness of 0.533. C29G A37U U59C C66G showed a yeast fitness of 0.687. Work on U28C C33A A42C A45U A69C yielded a yeast fitness of 0.622. In the case of C29G A36U A65U, the yeast fitness is reported as at most 0.5. For C29G A40C A43G A45C U47C C62U A69C, the yeast fitness was at most 0.5. For U28C G41C, the yeast fitness was 0.712. U28C G41A showed a yeast fitness of 0.783. Work on C29G C49U G58C yielded a yeast fitness of 0.558. In the case of C29A C30U, the yeast fitness is reported as 0.689. With U28C C66A the yeast fitness was 0.689. Work on C29A A57C U59A yielded a yeast fitness of 0.55. C29A A37G showed a yeast fitness of 0.545.
